ChEMBL document CHEMBL2331408, “Discovery and structure-activity relationships of pyrrolone antimalarials” (J Med Chem, 2013)

Key:
[1] = (§1) Intrinsic clearance in mouse liver microsomes at 1 uM by LC/MS analysis; assay type: ADME, Microsome; conditions: liver microsomes, read-out: CLH
Procedure, shortened: (§2)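 Mouse hepatic microsomes; in vitro intrinsic clearance from compound degradation during incubation, expressed as μL/min/mg.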

[2] = Partition coefficient, log D of the compound at pH 7.4 by HPLC analysis; assay type: physicochemical; conditions: octanol/water
Procedure, shortened: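 LogD at pH 7.4 measured with a chromatographic gLogD technique.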

[3] = Drug metabolism in mouse liver microsomes assessed as mono-oxygenation at 1 uM by LC/MS analysis; assay type: ADME, Microsome
[4] = system: Liver; test: as §1; assay type: ADME, Microsome; conditions: microsomes, 1 µM; procedure, shortened: as §2
[5] = Drug metabolism in mouse liver microsomes assessed as bis-oxygenation at 1 uM by LC/MS analysis; assay type: ADME, Microsome
[6] = Drug metabolism in mouse liver microsomes assessed as morpholine ring cleavage at 1 uM by LC/MS analysis; assay type: ADME, Microsome

Row | Compound | logD [2] | Microsomal intrinsic clearance (CLint) [4] | further results
1 | CCOC(=O)C1=C(O)/C(=C\c2cc(C)n(-c3ccc(F)cc3)c2C)N=C1C | 2.9 | – | microsomal CLint at 1 µM [1]: 94 µL/min/mg; Drug metabolism [3]: Active
2 | CCOC(=O)C1=C(C)N/C(=C/c2cc(C)n(-c3cc(OC)c(OC)c(OO)c3)c2C)C1=O | 2.6 | – | microsomal CLint at 1 µM [1]: 63 µL/min/mg
3 | CCOC(=O)C1=C(C)N/C(=C/c2cc(C)n(-c3ccc(SC(F)(F)F)cc3)c2C)C1=O | – | 76 µL/min/mg | Drug metabolism [3]: Active
4 | CCOC(=O)C1=C(C)N/C(=C/c2cc(C)n(-c3ccc(S(=O)(=O)C(F)(F)F)cc3)c2C)C1=O | – | 58 µL/min/mg | –
5 | CCOC(=O)C1=C(C)N/C(=C/c2cc(C)n(-c3ccc(SC)cc3)c2C)C1=O | – | 66 µL/min/mg | Drug metabolism [3]: Active
6 | CCOC(=O)C1=C(C)N/C(=C/c2cc(C)n(-c3cccnc3)c2C)C1=O | 2.1 | 82 µL/min/mg | –
7 | CCOC(=O)C1=C(C)N/C(=C/c2cc(C)n(Cc3ccc(C(F)(F)F)cc3)c2C)C1=O | – | 100 µL/min/mg | –
8 | CCOC(=O)C1=C(C)N/C(=C/c2cc(C)n(-c3ccc(CN4CCCCC4)cc3)c2C)C1=O | 8.5 | 60 µL/min/mg | –
9 | CCOC(=O)C1=C(C)N/C(=C/c2cc(C)n(-c3ccc(CN(C)C)cc3)c2C)C1=O | 8.3 | 31 µL/min/mg | –

Now from value to compound, other results behind:

Row | logD [2] | Microsomal intrinsic clearance (CLint) [4] | Compound | further results
10 | 2.9 | 150 µL/min/mg | CCOC(=O)C1=C(C)N/C(=C/c2cc(C)n(-c3cccc(OC)c3)c2C)C1=O | –
11 | 3.2 | 61 µL/min/mg | CCOC(=O)C1=C(C)N/C(=C/c2cc(C)n(-c3ccncc3)c2C)C1=O | Drug metabolism [5]: Active; Drug metabolism [3]: Active
12 | 3.3 | 31 µL/min/mg | CCOC(=O)C1=C(C)N/C(=C/c2cc(C)n(-c3ccc(N4CCOCC4)cc3)c2C)C1=O | Drug metabolism [6]: Active
13 | 6.7 | 56 µL/min/mg | CCOC(=O)C1=C(C)N/C(=C/c2cc(C)n(-c3ccc(CN4CCOCC4)cc3)c2C)C1=O | –
14 | – | 160 µL/min/mg | CCOC(=O)C1=C(C)N/C(=C/c2ccn(-c3ccccc3C(F)(F)F)c2)C1=O | –
